Data: ChEMBL document CHEMBL3872233, “Topical Treatment of Leishmania tropica Infection Using (-)-α-Bisabolol Ointment in a Hamster Model: Effectiveness and Safety Assessment” (J Nat Prod, 2016)
Calls of active or inactive are those of the source. The rule behind the calls is not given here.

Tests used:
Leishmania tropica [1] = assay: (§1) Antileishmanial activity against Leishmania tropica MHOM/MA/1988/LEM1314 promastigotes infected in Syrian hamster assessed as reduction in parasite load in foodpad skin at 1 % administered once daily tropically on footpad for 3 weeks starting at week 7 post infection measured 1 week post last dose by qPCR analysis relative to control; type: functional; parameters: scale not given: the % may be the effect or the level left
How it was run: (§2)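 Hamsters were infected in the footpad and treated daily for 21 days from week 7 post-infection, n = 10/group, and sacrificed 1 week after the last dose. Footpad skin, liver and spleen DNA was assayed by L. tropica-specific TaqMan qPCR (chromosome 29 target), in triplicate with 50 ng DNA per 25 μL reaction. Load was interpolated from Ct on a calibration curve of promastigote DNA, relative to base-ointment controls.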

Syrian golden hamster [2] = assay: Toxicity in Syrian hamster assessed as change in body weight at 500 mg/kg, po or 5 % administered tropically on footpad for 28 days; type: organism-based, Mesocricetus auratus; conditions: in vivo, 672 h
Syrian golden hamster [3] = assay: Toxicity in Syrian hamster infected with Leishmania tropica MHOM/MA/1988/LEM1314 promastigotes assessed as mean serum AST levels at 2.5 % administered tropically on footpad for 3 weeks starting at week 7 post infection measured 1 week post last dose (reference value: 77.1 +/- 0.9 U/L); type: organism-based, Mesocricetus auratus; conditions: in vivo, topical_or_ocular, 168 h
Leishmania tropica [4] = assay: as §1, with “liver” for “foodpad skin”, “[…]” for “1 %”, “through oral gavage” for “tropically on footpad”; type: functional, tissue-based; how it was run: as §2
Syrian golden hamster [5] = assay: Toxicity in Syrian hamster assessed as liver weight at 5 % administered tropically on footpad for 28 days (reference value: 4.1 +/- 0.7 g); type: organism-based, Mesocricetus auratus; conditions: in vivo, topical_or_ocular, 672 h
Leishmania tropica [6] = assay: as §1, with “in spleen” for “in foodpad skin”, “at 5” for “at 1”; type: functional; how it was run: as §2
Syrian golden hamster [7] = assay: Toxicity in Syrian hamster infected with Leishmania tropica MHOM/MA/1988/LEM1314 promastigotes assessed as mean serum creatinine levels at 200 mg/kg administered through oral gavage for 3 weeks starting at week 7 post infection measured 1 week post last dose (reference value: 0.19 mg/dl); type: organism-based, Mesocricetus auratus; conditions: in vivo, 168 h
Syrian golden hamster [8] = assay: Toxicity in Syrian hamster assessed as mean serum ALP levels at 5 % administered tropically on footpad for 28 days (reference value: 14.4 +/- 2 U/L); type: organism-based, Mesocricetus auratus; conditions: in vivo, topical_or_ocular, 672 h
Syrian golden hamster [9] = assay: Toxicity in Syrian hamster infected with Leishmania tropica MHOM/MA/1988/LEM1314 promastigotes assessed as mean serum ALP levels at 5 % administered tropically on footpad for 3 weeks starting at week 7 post infection measured 1 week post last dose (reference value: 14.4 +/- 0.9 U/L); type: organism-based, Mesocricetus auratus; conditions: in vivo, topical_or_ocular, 168 h
Leishmania tropica [10] = assay: as §1, with “liver” for “foodpad skin”, “2 mg/kg” for “1 %”, “administered intralesionally” for “administered”, “daily” for “daily tropically”; type: functional, organism-based; how it was run: as §2
Syrian golden hamster [11] = assay: Toxicity in Syrian hamster assessed as spleen weight at 500 mg/kg administered through oral gavage for 28 days (reference value: 179.4 +/- 19.8 mg); type: organism-based, Mesocricetus auratus; conditions: in vivo, 672 h
Syrian golden hamster [12] = assay: Toxicity in Syrian hamster infected with Leishmania tropica MHOM/MA/1988/LEM1314 promastigotes assessed as mean serum AST levels at 200 mg/kg administered through oral gavage for 3 weeks starting at week 7 post infection measured 1 week post last dose (reference value: 77.1 +/- 0.9 U/L); type: organism-based, Mesocricetus auratus; conditions: in vivo, 168 h
Syrian golden hamster [13] = assay: Toxicity in Syrian hamster infected with Leishmania tropica MHOM/MA/1988/LEM1314 promastigotes assessed as stress at 200 mg/kg administered through oral gavage for 3 weeks starting at week 7 post infection measured during compound dosing or measured 1 week post last dose; type: organism-based, Mesocricetus auratus; conditions: in vivo, 168 h
How it was run: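 Infected hamsters (footpad, 3 × 10^7 promastigotes) were gavaged daily for 21 days from week 7 post-infection at 200 mg/kg in olive oil, n=10.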

Syrian golden hamster [14] = assay: Toxicity in Syrian hamster infected with Leishmania tropica MHOM/MA/1988/LEM1314 promastigotes assessed as mean serum ALT levels at 2.5 % administered tropically on footpad for 3 weeks starting at week 7 post infection measured 1 week post last dose (reference value: 81.6 +/- 4.9 U/L); type: organism-based, Mesocricetus auratus; conditions: in vivo, topical_or_ocular, 168 h
Syrian golden hamster [15] = assay: Toxicity in Syrian hamster assessed as mean serum ALP levels at 500 mg/kg administered through oral gavage for 28 days (reference value: 14.4 +/- 2 U/L); type: organism-based, Mesocricetus auratus; conditions: in vivo, 672 h
Syrian golden hamster [16] = assay: Toxicity in Syrian hamster infected with Leishmania tropica MHOM/MA/1988/LEM1314 promastigotes assessed as spleen weight at 5 % administered tropically on footpad for 3 weeks starting at week 7 post infection measured 1 week post last dose (reference value: 178.8 +/- 1.2 mg); type: organism-based, Mesocricetus auratus; conditions: in vivo, topical_or_ocular, 168 h
Leishmania tropica [17] = assay: as §1, with “in spleen” for “in foodpad skin”, “at 2.5” for “at 1”; type: functional; how it was run: as §2
[18] = Toxicity in po dosed dog; type: organism-based, Canis lupus familiaris; conditions: in vivo
Syrian golden hamster [19] = assay: Toxicity in Syrian hamster infected with Leishmania tropica MHOM/MA/1988/LEM1314 promastigotes assessed as mean serum ALT levels at 200 mg/kg administered through oral gavage for 3 weeks starting at week 7 post infection measured 1 week post last dose (reference value: 81.6 +/- 4.9 U/L); type: organism-based, Mesocricetus auratus; conditions: in vivo, 168 h
Syrian golden hamster [20] = assay: Toxicity in Syrian hamster infected with Leishmania tropica MHOM/MA/1988/LEM1314 promastigotes assessed as mean serum ALP levels at 200 mg/kg administered through oral gavage for 3 weeks starting at week 7 post infection measured 1 week post last dose (reference value: 14.4 +/- 0.9 U/L); type: organism-based, Mesocricetus auratus; conditions: in vivo, 168 h
Syrian golden hamster [21] = assay: Toxicity in Syrian hamster infected with Leishmania tropica MHOM/MA/1988/LEM1314 promastigotes assessed as mean serum AST levels at 1 % administered tropically on footpad for 3 weeks starting at week 7 post infection measured 1 week post last dose (reference value: 77.1 +/- 0.9 U/L); type: organism-based, Mesocricetus auratus; conditions: in vivo, topical_or_ocular, 168 h
Syrian golden hamster [22] = assay: Toxicity in Syrian hamster assessed as mean serum creatinine levels at 5 % administered tropically on footpad for 28 days (reference value: 0.21 +/- 0.2 mg/dl); type: organism-based, Mesocricetus auratus; conditions: in vivo, topical_or_ocular, 672 h
Syrian golden hamster [23] = assay: Toxicity in Syrian hamster infected with Leishmania tropica MHOM/MA/1988/LEM1314 promastigotes assessed as spleen weight at 200 mg/kg administered through oral gavage for 3 weeks starting at week 7 post infection measured 1 week post last dose (reference value: 178.8 +/- 1.2 mg); type: organism-based, Mesocricetus auratus; conditions: in vivo, 168 h
Syrian golden hamster [24] = assay: Toxicity in Syrian hamster infected with Leishmania tropica MHOM/MA/1988/LEM1314 promastigotes assessed as mean serum AST levels at 5 % administered tropically on footpad for 3 weeks starting at week 7 post infection measured 1 week post last dose (reference value: 77.1 +/- 0.9 U/L); type: organism-based, Mesocricetus auratus; conditions: in vivo, topical_or_ocular, 168 h
Syrian golden hamster [25] = assay: Toxicity in Syrian hamster infected with Leishmania tropica MHOM/MA/1988/LEM1314 promastigotes assessed as mean serum creatinine levels at 2.5 % administered tropically on footpad for 3 weeks starting at week 7 post infection measured 1 week post last dose (reference value: 0.19 mg/dl); type: organism-based, Mesocricetus auratus; conditions: in vivo, topical_or_ocular, 168 h

## CC(C)=CCC[C@](C)(O)[C@@H]1CC=C(C)CC1 [LEVOMENOL]
Leishmania tropica [1]
  Activity: 56%
Syrian golden hamster [2]
  Activity: Non-Toxic
Syrian golden hamster [3]
  Activity: 87 U/L
Leishmania tropica [4]
  Activity: Active
Syrian golden hamster [5]
  Activity: 3.4 g
Leishmania tropica [6]
  Activity: Active
Syrian golden hamster [7]
  Activity: 0.2 mg/dL
Syrian golden hamster [8]
  Activity: 14.1 U/L
Syrian golden hamster [9]
  Activity: 14.7 U/L
Leishmania tropica [10]
  Activity: Active
Syrian golden hamster [11]
  Activity: 181.2 mg
Syrian golden hamster [12]
  Activity: 77.9 U/L
Syrian golden hamster [13]
  Activity: Non-Toxic
Syrian golden hamster [14]
  Activity: 81.3 U/L
Syrian golden hamster [15]
  Activity: 14.7 U/L
Syrian golden hamster [16]
  Activity: 193.1 mg
Leishmania tropica [17]
  Activity: Active
[18]
  LOAEL: 2 mL/kg
Syrian golden hamster [19]
  Activity: 81.6 U/L
Syrian golden hamster [20]
  Activity: 12.9 U/L
Syrian golden hamster [21]
  Activity: 82.2 U/L
Syrian golden hamster [22]
  Activity: 0.19 mg/dL
Syrian golden hamster [23]
  Activity: 177.3 mg
Syrian golden hamster [24]
  Activity: 73 U/L
Syrian golden hamster [25]
  Activity: 0.21 mg/dL
